Assay results: BindingDB's records for doi:10.1021/jm901449m (Progen Pharmaceuticals, 2010)
pKd, pKi: −log10 of the molar value.

Columns and labels:
Heparanase = biological target: T1, Heparanase (Homo sapiens, UniProt Q9Y251); assay: Inhibition of human recombinant heparanase
T1 sequence (Q9Y251 whole entry): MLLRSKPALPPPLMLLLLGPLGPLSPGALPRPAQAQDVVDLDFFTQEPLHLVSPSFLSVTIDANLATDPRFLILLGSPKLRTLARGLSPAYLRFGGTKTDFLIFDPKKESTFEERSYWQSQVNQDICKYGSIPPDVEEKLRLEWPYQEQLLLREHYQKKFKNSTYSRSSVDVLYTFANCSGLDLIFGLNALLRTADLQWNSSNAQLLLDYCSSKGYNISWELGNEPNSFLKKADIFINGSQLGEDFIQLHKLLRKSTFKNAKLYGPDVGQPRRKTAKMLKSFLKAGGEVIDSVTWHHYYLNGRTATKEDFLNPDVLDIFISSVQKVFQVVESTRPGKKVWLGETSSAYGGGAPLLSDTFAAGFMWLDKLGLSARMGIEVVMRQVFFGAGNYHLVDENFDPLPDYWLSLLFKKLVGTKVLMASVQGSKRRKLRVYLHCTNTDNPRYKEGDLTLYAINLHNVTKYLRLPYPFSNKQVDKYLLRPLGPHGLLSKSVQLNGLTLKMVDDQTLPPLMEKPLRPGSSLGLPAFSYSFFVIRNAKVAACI
How it was run: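 Recombinant human heparanase assayed by ultrafiltration with 3H-labelled heparan sulfate as substrate (Km = 1.64 μM). Ki values with standard error were derived from inhibition response curves.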

[1] = biological target: Fibroblast growth factor 1 (Homo sapiens, UniProt P05230); assay: Binding affinity to FGF1 by surface plasmon-based solution affinity assay
Sequence of Fibroblast growth factor 1 (P05230 whole entry): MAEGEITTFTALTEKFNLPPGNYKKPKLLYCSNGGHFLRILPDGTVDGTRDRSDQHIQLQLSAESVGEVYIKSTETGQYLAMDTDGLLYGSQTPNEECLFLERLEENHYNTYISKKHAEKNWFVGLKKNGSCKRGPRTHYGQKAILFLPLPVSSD
How it was run: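 Surface plasmon resonance solution affinity assay on heparin-coated CM4 chips. Buffer: HBS-EP (10 mM HEPES pH 7.4, 150 mM NaCl, 3.0 mM EDTA, 0.005% polysorbate 20). Kd is the mean of at least duplicate measurements ± SD.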

[2] = biological target: Fibroblast growth factor 2 (Homo sapiens, UniProt P09038); assay: Binding affinity to FGF2 by surface plasmon-based solution affinity assay
Sequence of Fibroblast growth factor 2 (P09038 143-288 limits assumed): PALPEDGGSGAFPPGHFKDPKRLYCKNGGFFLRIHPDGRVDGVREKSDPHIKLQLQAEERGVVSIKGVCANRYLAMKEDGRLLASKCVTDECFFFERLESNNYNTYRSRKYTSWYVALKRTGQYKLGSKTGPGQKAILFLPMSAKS
How it was run: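 Surface plasmon resonance solution affinity assay on heparin-coated CM4 chips. FGF-2 binding run in HBS-EP containing 300 mM NaCl. Kd is the mean of at least duplicate measurements ± SD.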

[3] = biological target: T2, Vascular endothelial growth factor A (Homo sapiens, UniProt P15692); assay: Binding affinity to VEGF by surface plasmon-based solution affinity assay
T2 sequence (P15692 whole entry): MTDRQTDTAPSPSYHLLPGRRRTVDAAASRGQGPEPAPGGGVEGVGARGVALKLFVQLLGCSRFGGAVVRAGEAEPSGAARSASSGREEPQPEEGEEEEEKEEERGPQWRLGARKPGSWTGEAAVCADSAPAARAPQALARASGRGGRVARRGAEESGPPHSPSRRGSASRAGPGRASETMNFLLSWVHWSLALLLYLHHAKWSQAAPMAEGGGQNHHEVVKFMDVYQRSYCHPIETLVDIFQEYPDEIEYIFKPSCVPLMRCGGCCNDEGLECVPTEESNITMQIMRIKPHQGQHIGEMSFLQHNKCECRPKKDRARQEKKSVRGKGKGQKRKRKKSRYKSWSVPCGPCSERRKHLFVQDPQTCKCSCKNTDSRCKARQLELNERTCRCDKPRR

pKi (Heparanase): 6.62 | pKd [1]: 9.62 | pKd [2]: 7.21 | pKd [3]: 8.66
Compound: O=P(O)(O)OC[C@H]1O[C@H](O[C@@H]2[C@H](OS(=O)(=O)O)[C@@H](O[C@@H]3[C@H](OS(=O)(=O)O)[C@@H](O[C@@H]4[C@H](OS(=O)(=O)O)[C@@H](O[C@@H]5[C@@H](OS(=O)(=O)O)O[C@H](COS(=O)(=O)O)[C@@H](OS(=O)(=O)O)[C@@H]5OS(=O)(=O)O)O[C@H](COS(=O)(=O)O)[C@H]4OS(=O)(=O)O)O[C@H](COS(=O)(=O)O)[C@H]3OS(=O)(=O)O)O[C@H](COS(=O)(=O)O)[C@H]2OS(=O)(=O)O)[C@@H](OS(=O)(=O)O)[C@@H](OS(=O)(=O)O)[C@@H]1OS(=O)(=O)O [PI-88]
